Measurements published in ChEMBL document CHEMBL1926513, “Synthesis of novel cinnamanilides as potential immunosuppressive agents” (Eur J Med Chem, 2012).
pIC50: −log10 of the molar value. Calls of active or inactive are those of the source. The calls are words filed in the database; no cut-off is given here.

Legend:
[1] = Immunosuppressive activity in BALB/c mouse splenocytes assessed as inhibition of CD3/CD28-induced cell proliferation at 5 ug/mL after 48 hrs by MTT assay; type: functional; conditions: Splenocyte
Method in brief: (§1)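 Splenocytes from 6 to 8 week-old BALB/c mice (erythrocytes lysed with ammonium chloride, washed in PBS/2% FBS) plated at 5 × 10⁵ cells/well in RPMI 1640 with 10% FBS and antibiotics; CD3/CD28 co-stimulation with compound ([…] as printed for single-concentration screen, or a concentration series for IC50) for 48 h; survival by MTT.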

[2] = Immunosuppressive activity in BALB/c mouse splenocytes assessed as inhibition of CD3/CD28-induced cell proliferation after 48 hrs by MTT assay; type: functional, cell-based; conditions: Splenocyte; method in brief: as §1
[3] = Cytotoxicity against BALB/c mouse splenocytes at 1 to 10 ug/mL after 48 hrs by MTT assay; type: cell-based; conditions: splenocyte
Method in brief: (§2)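 Spleen cells from 6 to 8 week-old BALB/c mice, single-cell suspension, erythrocytes depleted with ammonium chloride, washed in PBS/2% FBS; 5 × 10⁵ cells/well in RPMI 1640 with 10% FBS, penicillin, streptomycin; unstimulated or CD3/CD28-co-stimulated cells exposed to varied compound concentrations for 48 h; viability by MTT. Compounds from DMSO stocks diluted in RPMI-1640/10% FBS.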

Splenocyte = experiment: Cytotoxicity against CD3/CD28-induced BALB/c mouse splenocytes at 1 to 10 ug/mL after 48 hrs by MTT assay; type: functional, cell-based; method in brief: as §2

Compound | inhibition at 5 µg/mL [1] | pIC50 [2] | Activity [3] | Activity (Splenocyte)
CO/C(=C\c1ccc(OC)cc1)C(=O)Nc1ccc(F)cc1 | < 50% | – | – | –
CO/C(=C\c1ccc(Cl)cc1)C(=O)Nc1ccc(OC)cc1 | < 50% | – | – | –
CO/C(=C\c1ccc(Cl)cc1)C(=O)Nc1ccc(C)cc1 | > 50% | 4.90 | – | –
CO/C(=C\c1ccc(Cl)cc1)C(=O)Nc1ccc(Cl)cc1 | < 50% | – | – | –
CO/C(=C\c1ccc(OC)cc1)C(=O)Nc1ccccc1 | < 50% | – | – | –
CO/C(=C\c1ccccc1)C(=O)Nc1ccc(OC)cc1 | < 50% | – | – | –
CO/C(=C\c1ccccc1)C(=O)Nc1ccc(F)cc1 | > 50% | 5.31 | – | –
CO/C(=C\c1ccc(Cl)cc1)C(=O)Nc1ccc(F)cc1 | > 50% | 4.85 | – | –
CO/C(=C\c1ccc(OC)cc1)C(=O)Nc1ccc(Cl)cc1 | > 50% | 4.83 | – | –
CO/C(=C\c1ccc(Br)cc1)C(=O)Nc1ccc(C(C)C)cc1 | < 50% | – | – | –
CO/C(=C\c1ccc(F)cc1)C(=O)Nc1ccc(F)cc1 | < 50% | – | – | –
CO/C(=C\c1ccc(F)cc1)C(=O)Nc1ccc(Br)cc1 | < 50% | – | – | –
CO/C(=C\c1ccc(F)cc1)C(=O)Nc1ccc(C)cc1 | < 50% | – | – | –
CO/C(=C\c1ccc(OC)cc1)C(=O)Nc1ccc(Br)cc1 | > 50% | 5.75 | Non-toxic | Active
CO/C(=C\c1ccc(Br)cc1)C(=O)Nc1ccc(Cl)cc1 | < 50% | – | – | –
CO/C(=C\c1ccc(Br)cc1)C(=O)Nc1ccc(F)cc1 | < 50% | – | – | –
CO/C(=C\c1ccc(F)cc1)C(=O)Nc1ccc(C(C)C)cc1 | > 50% | 5.33 | Non-toxic | Active
CO/C(=C\c1ccccc1)C(=O)Nc1ccc(C(C)C)cc1 | > 50% | 5.46 | Non-toxic | Active

Compound | inhibition at 5 µg/mL [1] | pIC50 [2] | Activity [3] | Activity (Splenocyte)
CO/C(=C\c1ccc(F)cc1)C(=O)Nc1ccc(Cl)cc1 | > 50% | 5.02 | – | –
CO/C(=C\c1ccc(Br)cc1)C(=O)Nc1ccccc1 | < 50% | – | – | –
CO/C(=C\c1ccccc1)C(=O)Nc1ccccc1 | > 50% | 4.82 | – | –
CO/C(=C\c1ccc(OC)cc1)C(=O)Nc1ccc(OC)cc1 | < 50% | – | – | –
CO/C(=C\c1ccc(Cl)cc1)C(=O)Nc1ccc(C(C)C)cc1 | < 50% | – | – | –
CO/C(=C\c1ccc(Br)cc1)C(=O)Nc1ccc(OC)cc1 | < 50% | – | – | –
CO/C(=C\c1ccc(Cl)cc1)C(=O)Nc1ccccc1 | < 50% | – | – | –
CO/C(=C\c1ccccc1)C(=O)Nc1ccc(Cl)cc1 | > 50% | 4.77 | – | –
CO/C(=C\c1ccc(OC)cc1)C(=O)Nc1ccc(C)cc1 | > 50% | 6.03 | Non-toxic | Active
CO/C(=C\c1ccc(F)cc1)C(=O)Nc1ccccc1 | < 50% | – | – | –
CO/C(=C\c1ccc(Br)cc1)C(=O)Nc1ccc(Br)cc1 | < 50% | – | – | –
CO/C(=C\c1ccccc1)C(=O)Nc1ccc(Br)cc1 | < 50% | – | – | –
CO/C(=C\c1ccc(F)cc1)C(=O)Nc1ccc(OC)cc1 | > 50% | 4.87 | – | –
CO/C(=C\c1ccc(Br)cc1)C(=O)Nc1ccc(C)cc1 | > 50% | 4.89 | – | –
CO/C(=C\c1ccc(OC)cc1)C(=O)Nc1ccc(C(C)C)cc1 | < 50% | – | – | –
CO/C(=C\c1ccccc1)C(=O)Nc1ccc(C)cc1 | > 50% | 4.78 | – | –
CO/C(=C\c1ccc(Cl)cc1)C(=O)Nc1ccc(Br)cc1 | > 50% | 4.96 | – | –
